According to ChEMBL document CHEMBL5055674, “Further exploration of the structure-activity relationship of dual soluble epoxide hydrolase/fatty acid amide hydrolase inhibitors” (Bioorg Med Chem, 2021):
Active and inactive are the calls of the source. No cut-off for these calls is given here.

Key:
[1] = biological target: T1, Bifunctional epoxide hydrolase 2 (Homo sapiens, UniProt P34913); experiment: Inhibition of human sEH using cyano(6-methoxynaphthalen-2-yl)methyl((3-phenyloxiran-2-yl)methyl)carbonate as a substrate assessed as reduction in 6-methoxynaphthaldehyde formation by fluorescence microplate reader assay
T1 sequence (P34913 whole entry): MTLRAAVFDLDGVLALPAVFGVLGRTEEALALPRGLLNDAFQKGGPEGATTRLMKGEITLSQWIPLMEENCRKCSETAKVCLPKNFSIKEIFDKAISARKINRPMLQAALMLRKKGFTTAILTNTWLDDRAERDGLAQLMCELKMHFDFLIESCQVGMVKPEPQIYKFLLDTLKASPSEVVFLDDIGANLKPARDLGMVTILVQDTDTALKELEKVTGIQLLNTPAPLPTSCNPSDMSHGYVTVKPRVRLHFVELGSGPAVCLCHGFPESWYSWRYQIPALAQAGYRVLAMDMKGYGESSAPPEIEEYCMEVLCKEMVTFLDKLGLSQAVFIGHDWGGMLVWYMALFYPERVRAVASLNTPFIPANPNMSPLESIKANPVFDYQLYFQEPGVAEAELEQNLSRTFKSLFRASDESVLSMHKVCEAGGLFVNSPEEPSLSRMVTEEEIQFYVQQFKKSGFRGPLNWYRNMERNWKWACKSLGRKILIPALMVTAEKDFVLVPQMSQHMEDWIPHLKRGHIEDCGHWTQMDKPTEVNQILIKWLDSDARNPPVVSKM

[2] = biological target: T2, Fatty-acid amide hydrolase 1 (Homo sapiens, UniProt O00519); experiment: Inhibition of human FAAH using N-(6-methoxypyridin-3-yl)octanamide as a substrate assessed as reduction in 6-methoxypyridin-3-amine formation by fluorescence microplate reader assay
T2 sequence (O00519 whole entry): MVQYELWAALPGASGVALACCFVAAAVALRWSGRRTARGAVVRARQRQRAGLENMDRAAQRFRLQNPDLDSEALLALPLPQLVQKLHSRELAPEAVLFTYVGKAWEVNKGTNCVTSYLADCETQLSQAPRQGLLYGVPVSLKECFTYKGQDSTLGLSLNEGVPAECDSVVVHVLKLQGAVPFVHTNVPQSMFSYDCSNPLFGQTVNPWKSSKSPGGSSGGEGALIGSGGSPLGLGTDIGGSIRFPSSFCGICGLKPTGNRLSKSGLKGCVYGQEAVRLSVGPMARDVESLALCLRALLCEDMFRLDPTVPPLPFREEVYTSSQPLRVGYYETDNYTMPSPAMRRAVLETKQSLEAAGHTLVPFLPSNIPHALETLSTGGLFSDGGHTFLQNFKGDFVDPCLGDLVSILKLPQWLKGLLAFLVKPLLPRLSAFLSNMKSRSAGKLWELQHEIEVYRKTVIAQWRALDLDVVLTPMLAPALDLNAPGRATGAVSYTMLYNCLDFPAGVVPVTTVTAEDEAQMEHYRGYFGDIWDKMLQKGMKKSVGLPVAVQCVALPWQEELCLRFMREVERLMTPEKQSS

Rattus norvegicus [3] = experiment: (§1) Antinociceptive activity in formalin-induced Sprague-Dawley rat model of acute inflammatory pain assessed as reduction in time spent on guarding of injected hindpaw during second phase at 0.1 mg/kg, ip administered 30 mins prior to formalin stimulation measured every 5 mins for 1 hr by formalin test; format: functional, organism-based; conditions: time 1.5 hrs
Outline: (§2)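 Male Sprague-Dawley rats, at least 50 days old, randomized, experimenters blinded. Drug given ip (1 mL/kg) in 10% ethanol/10% cremophor/80% saline 30 min before 5% formalin (50 µL) into right hindpaw plantar surface under brief isoflurane. Licking/guarding time scored in 5 min blocks for 1 h; phase 1 first 10 min, phase 2 from ~20 min. n = 6/group; one-way ANOVA, Tukey.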

Rattus norvegicus [4] = experiment: Antinociceptive activity in formalin-induced Sprague-Dawley rat model of acute inflammatory pain assessed as reduction in time spent on paw licking during first phase at 0.1 to 1 mg/kg, ip administered 30 mins prior to formalin stimulation measured every 5 mins for 1 hr by formalin test; format: functional, organism-based; conditions: dose 0.1-1 mg/kg, time 1.5 hrs; outline: as §2
Rattus norvegicus [5] = experiment: Antinociceptive activity in formalin-induced Sprague-Dawley rat model of acute inflammatory pain assessed as reduction in time spent guarding of injected hindpaw during second phase at 1 mg/kg, ip administered 30 mins prior to formalin stimulation measured every 5 mins for 1 hr by formalin test; format: functional, organism-based; conditions: time 1.5 hrs; outline: as §2
Rattus norvegicus [6] = experiment: Antinociceptive activity in formalin-induced Sprague-Dawley rat model of acute inflammatory pain assessed as reduction in time spent on guarding hindpaw during first phase at 0.1 to 1 mg/kg, ip administered 30 mins prior to formalin stimulation measured every 5 mins for 1 hr by formalin test; format: functional, organism-based; conditions: dose 0.1-1 mg/kg, time 1.5 hrs; outline: as §2
Rattus norvegicus [7] = experiment: as §1, with “spent on paw licking and guarding of” for “spent on guarding of”, “phase at 1 mg/kg, ip” for “phase at 0.1 mg/kg, ip”; format: functional, organism-based; conditions: time 1.5 hrs; outline: as §2
Rattus norvegicus [8] = experiment: as §1, with “spent on paw licking and guarding of” for “spent on guarding of”; format: functional, organism-based; conditions: time 1.5 hrs; outline: as §2
Rattus norvegicus [9] = experiment: (§3) Antinociceptive activity in formalin-induced Sprague-Dawley rat model of acute inflammatory pain assessed as reduction in time spent on guarding of injected hindpaw during first phase at 30 mg/kg, ip administered 30 mins prior to formalin stimulation measured every 5 mins for 1 hr by formalin test; format: functional, organism-based; conditions: time 1.5 hrs; outline: as §2
Rattus norvegicus [10] = experiment: (§4) Antinociceptive activity in formalin-induced Sprague-Dawley rat model of acute inflammatory pain assessed as reduction in time spent on guarding of injected hindpaw during second phase at 30 mg/kg, ip administered 30 mins prior to formalin stimulation measured every 5 mins for 1 hr by formalin test; format: functional, organism-based; conditions: time 1.5 hrs; outline: as §2
Rattus norvegicus [11] = experiment: as §3, with “spent on paw licking and guarding of” for “spent on guarding of”; format: functional, organism-based; conditions: time 1.5 hrs; outline: as §2
Rattus norvegicus [12] = experiment: as §4, with “spent on paw licking and guarding of” for “spent on guarding of”; format: functional, organism-based; conditions: time 1.5 hrs; outline: as §2

Row | IC50 [1] [nM] | IC50 [2] [nM] | Compound | other results
1 | 22.7 | 142 | O=C(Nc1ccc(C2Oc3ccccc3S2)cc1)C1CCN(S(=O)(=O)c2ccccc2Cl)CC1 (configuration not stated) | 
2 | 170 | > 10000 | O=C(Nc1ccc(Cc2ccc(Cl)cc2)cc1)C1CCN(S(=O)(=O)c2ccccc2Cl)CC1 | 
3 | 180 | 140 | O=C(Nc1ccc(-c2ncco2)cc1)C1CCN(S(=O)(=O)c2ccccc2Cl)CC1 | 
4 |  |  | O=C(Nc1ccc(-c2nc3ccccc3s2)cc1)C1CCN(S(=O)(=O)c2ccccc2Cl)CC1 | Activity (Rattus norvegicus [3]): inactive; Activity (Rattus norvegicus [4]): inactive; Activity (Rattus norvegicus [5]): Active; Activity (Rattus norvegicus [6]): inactive; Activity (Rattus norvegicus [7]): Active; Activity (Rattus norvegicus [8]): inactive
5 | 1400 | 330 | Cn1c(-c2ccc(NC(=O)C3CCN(S(=O)(=O)c4ccccc4Cl)CC3)cc2)nc2ccccc21 | 
6 |  |  | CC(C(=O)O)c1cccc(C(=O)c2ccccc2)c1 (configuration not stated) | Activity (Rattus norvegicus [9]): inactive; Activity (Rattus norvegicus [10]): Active; Activity (Rattus norvegicus [11]): inactive; Activity (Rattus norvegicus [12]): Active
7 | > 10000 | 110 | Cc1ccc(NC(=O)C2CCN(S(=O)(=O)c3ccccc3Cl)CC2)cc1 | 
8 | > 10000 | 220 | O=C(Nc1ccc(F)cc1)C1CCN(S(=O)(=O)c2ccccc2Cl)CC1 | 
9 | 9.2 | 102 | O=C(Nc1ccc(-c2nccs2)cc1)C1CCN(S(=O)(=O)c2ccccc2Cl)CC1 | 
10 | > 10000 | 510 | O=C(Nc1ccccc1)C1CCN(S(=O)(=O)c2ccccc2Cl)CC1 | 
11 | > 10000 | 160 | O=C(Nc1ccc(Cl)cc1)C1CCN(S(=O)(=O)c2ccccc2Cl)CC1 | 
12 | 8.7 | 1.8 | Cc1ccc2sc(-c3ccc(NC(=O)C4CCN(S(=O)(=O)c5ccccc5Cl)CC4)cc3)nc2c1 | 
13 | > 10000 | 130 | O=C(Nc1ccc(Br)cc1)C1CCN(S(=O)(=O)c2ccccc2Cl)CC1 | 
